Laboratory results: ChEMBL document CHEMBL1255336, “Single-dose safety and pharmacokinetics of ST-246, a novel orthopoxvirus egress inhibitor” (Antimicrob Agents Chemother, 2008)

Legend:
Homo sapiens [1] = experiment: Toxicity in fasting healthy human assessed as adverse events at 1000 mg, po administered as single dose measured after 48 hrs; format: organism-based; conditions: in vivo
Summary of the method: (§1)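 Randomized, placebo-controlled single oral dose in healthy adults, groups of 10 (8 drug, 2 placebo), dose escalated after safety review. Fasting groups got 500, 1,000 or 2,000 mg; one group got 1,000 mg fed. Treatment-emergent adverse events, vital signs, hematology, chemistries, urinalysis and ECG were recorded through day 1 and follow-up at weeks 1 and 4. Drug relation was judged blinded.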

[2] = AUC(0 to infinity) in fasting healthy human at 500 mg, po administered as single dose measured after 48 hrs; format: ADME, organism-based; set-up: dose 500 mg, route oral, time infinity; conditions: plasma
Summary of the method: (§2)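 Randomised placebo-controlled single oral dose in healthy subjects (8 active, 2 placebo per group); groups 1–3 fasting, group 4 nonfasting. Plasma sampled predose to 48 h (groups 1–3) or 72 h (group 4), centrifuged 4°C, stored –70°C. LC-MS/MS with analog internal standard. Noncompartmental analysis on actual times; Cmax observed; AUC by trapezoid rule, extrapolated with kel; CL = dose/AUC0-∞.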

Homo sapiens [3] = experiment: Toxicity in fasting healthy human assessed as headache at 500 mg, po administered as single dose measured after 48 hrs; format: organism-based; conditions: in vivo; summary of the method: as §1
[4] = Cmax in fasting healthy human at 2000 mg, po administered as single dose measured after 48 hrs; format: ADME, organism-based; set-up: dose 2000 mg, route oral; conditions: in vivo; summary of the method: as §2
[5] = Tmax in fasting healthy human at 500 mg, po administered as single dose measured after 48 hrs; format: ADME, organism-based; conditions: in vivo
Summary of the method: (§3)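 Healthy volunteers, 8 per group on active drug (2 placebo), single fasting oral dose. Venous plasma drawn predose and 0.5–12, 24, 48 h postdose, kept at –70°C, assayed by validated LC-MS/MS with analog internal standard. Noncompartmental analysis on actual times; Tmax observed directly; kel by log-linear regression of ≥3 terminal points; CL = dose/AUC0-∞. Median values.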

[6] = Apparent oral clearance in fasting healthy human at 500 mg, po administered as single dose measured after 48 hrs; format: ADME, organism-based; conditions: in vivo; summary of the method: as §2
[7] = AUC(0 to infinity) in nonfasting healthy human at 1000 mg, po administered as single dose measured after 72 hrs; format: ADME, organism-based; set-up: dose 1000 mg, time infinity, route oral; conditions: plasma; summary of the method: as §2
Homo sapiens [8] = experiment: Toxicity in healthy human assessed as headache at 1000 mg, po administered as single dose measured after 72 hrs; format: organism-based; conditions: in vivo; summary of the method: as §1
Homo sapiens [9] = experiment: Median half life in fasting healthy human at 1000 mg, po administered as single dose measured after 48 hrs; format: ADME, organism-based; conditions: in vivo
[10] = Tmax in nonfasting healthy human at 1000 mg, po administered as single dose measured after 72 hrs; format: ADME, organism-based; conditions: in vivo
Summary of the method: (§4)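 Healthy volunteers (8 active, 2 placebo) given a single 1,000 mg oral dose in the fed state. Plasma sampled predose, at 0.5–12 h, 24, 48 and 72 h postdose and analysed by validated LC-MS/MS. Noncompartmental analysis on actual sampling times. Tmax observed directly; t1/2 from kel fitted to ≥3 terminal log-linear points. Median values.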

[11] = Apparent oral clearance in nonfasting healthy human at 1000 mg, po administered as single dose measured after 72 hrs; format: ADME, organism-based; conditions: in vivo; summary of the method: as §2
[12] = Plasma clearance in fasting healthy human at 500 mg, po administered as single dose measured after 48 hrs; format: ADME, organism-based; summary of the method: as §2
[13] = Cmax in fasting healthy human at 500 mg, po administered as single dose measured after 48 hrs; format: ADME, organism-based; set-up: dose 500 mg, route oral; conditions: in vivo; summary of the method: as §2
[14] = Apparent oral clearance in fasting healthy human at 1000 mg, po administered as single dose measured after 48 hrs; format: ADME, organism-based; conditions: in vivo; summary of the method: as §2
[15] = Plasma clearance in fasting healthy human at 1000 mg, po administered as single dose measured after 48 hrs; format: ADME, organism-based; summary of the method: as §2
Homo sapiens [16] = experiment: Toxicity in fasting healthy human assessed as neutropenia at 1000 mg, po administered as single dose measured after 48 hrs; format: organism-based; conditions: in vivo; summary of the method: as §1
Homo sapiens [17] = experiment: Toxicity in fasting healthy human assessed as adverse events at 500 mg, po administered as single dose measured after 48 hrs; format: organism-based; conditions: in vivo
Summary of the method: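 Healthy subjects given single oral dose, 8 active and 2 placebo per group. Safety covered adverse events, vital signs, ECG (day 1 and week 4), hematology, chemistries, urinalysis before and after dosing. Follow-up visits at week 1 and week 4. Cohort safety was reviewed before the next dose group.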

[18] = Terminal half life in fasting healthy human at 2000 mg, po administered as single dose measured after 48 hrs; format: ADME, organism-based; conditions: in vivo; summary of the method: as §3
[19] = Apparent oral clearance in fasting healthy human at 2000 mg, po administered as single dose measured after 48 hrs; format: ADME, organism-based; conditions: in vivo; summary of the method: as §3
[20] = Plasma clearance in nonfasting healthy human at 1000 mg, po administered as single dose measured after 72 hrs; format: ADME, organism-based; summary of the method: as §2
[21] = Median half life in fasting healthy human at 500 mg, po administered as single dose measured after 48 hrs; format: ADME, organism-based; conditions: in vivo; summary of the method: as §3
[22] = Terminal half life in fasting healthy human at 500 mg, po administered as single dose measured after 48 hrs; format: ADME, organism-based; conditions: in vivo; summary of the method: as §3
[23] = Median half life in fasting healthy human at 2000 mg, po administered as single dose measured after 48 hrs; format: ADME, organism-based; conditions: in vivo; summary of the method: as §3
[24] = Plasma clearance in fasting healthy human at 2000 mg, po administered as single dose measured after 48 hrs; format: ADME, organism-based; summary of the method: as §2
[25] = Terminal half life in nonfasting healthy human at 1000 mg, po administered as single dose measured after 72 hrs; format: ADME, organism-based; conditions: in vivo; summary of the method: as §4
[26] = AUClast in fasting healthy human at 500 mg, po administered as single dose measured after 48 hrs; format: ADME, organism-based; set-up: dose 500 mg, time < 48 hr, route oral; conditions: plasma; summary of the method: as §2
[27] = Tmax in fasting healthy human at 2000 mg, po administered as single dose measured after 48 hrs; format: ADME, organism-based; conditions: in vivo; summary of the method: as §3
[28] = AUClast in fasting healthy human at 2000 mg, po administered as single dose measured after 48 hrs; format: ADME, organism-based; set-up: time < 48 hr, dose 2000 mg, route oral; conditions: plasma; summary of the method: as §2
Homo sapiens [29] = experiment: Toxicity in healthy human assessed as adverse events at 1000 mg, po administered as single dose measured after 72 hrs; format: organism-based; conditions: in vivo; summary of the method: as §1
[30] = Cmax in nonfasting healthy human at 1000 mg, po administered as single dose measured after 72 hrs; format: ADME, organism-based; set-up: dose 1000 mg, route oral; conditions: in vivo; summary of the method: as §2
[31] = Cmax in fasting healthy human at 1000 mg, po administered as single dose measured after 48 hrs; format: ADME, organism-based; set-up: dose 1000 mg, route oral; conditions: in vivo; summary of the method: as §2
[32] = Tmax in fasting healthy human at 1000 mg, po administered as single dose measured after 48 hrs; format: ADME, organism-based; conditions: in vivo
Homo sapiens [33] = experiment: Toxicity in fasting healthy human assessed as constipation at 1000 mg, po administered as single dose measured after 48 hrs; format: organism-based; conditions: in vivo; summary of the method: as §1
[34] = AUClast in fasting healthy human at 1000 mg, po administered as single dose measured after 48 hrs; format: ADME, organism-based; set-up: dose 1000 mg, time < 48 hr, route oral; conditions: plasma; summary of the method: as §2
Homo sapiens [35] = experiment: Toxicity in fasting healthy human assessed as back pain at 500 mg, po administered as single dose measured after 48 hrs; format: organism-based; conditions: in vivo; summary of the method: as §1
[36] = AUC(0 to infinity) in fasting healthy human at 1000 mg, po administered as single dose measured after 48 hrs; format: ADME, organism-based; set-up: dose 1000 mg, time infinity, route oral; conditions: plasma; summary of the method: as §2
[37] = Apparent Cmax in nonfasting healthy human at 1000 mg, po administered as single dose measured after 72 hrs; format: ADME, organism-based; set-up: dose 1000 mg, route oral; conditions: in vivo; summary of the method: as §2
[38] = Terminal half life in fasting healthy human at 1000 mg, po administered as single dose measured after 48 hrs; format: ADME, organism-based; conditions: in vivo; summary of the method: as §3
[39] = AUClast in nonfasting healthy human at 1000 mg, po administered as single dose measured after 72 hrs; format: ADME, organism-based; set-up: time < 72 hr, dose 1000 mg, route oral; conditions: plasma; summary of the method: as §2
Homo sapiens [40] = experiment: Toxicity in fasting healthy human assessed as feeling abnormal at 500 mg, po administered as single dose measured after 48 hrs; format: organism-based; conditions: in vivo; summary of the method: as §1
[41] = AUC(0 to infinity) in fasting healthy human at 2000 mg, po administered as single dose measured after 48 hrs; format: ADME, organism-based; set-up: dose 2000 mg, time infinity, route oral; conditions: plasma; summary of the method: as §2

O=C(NN1C(=O)[C@@H]2[C@@H]3C=C[C@@H]([C@H]4C[C@@H]34)[C@@H]2C1=O)c1ccc(C(F)(F)F)cc1 [TECOVIRIMAT]
Activity (Homo sapiens [1]): 12.5% | AUC(0-inf) [2]: 9810 ng·h/mL | Activity (Homo sapiens [3]): 12.5% | Cmax [4]: 2550 ng/mL | Tmax [5]: 2 h | CL/F [6]: 883 mL/min | AUC(0-inf) [7]: 35900 ng·h/mL | Activity (Homo sapiens [8]): 12.5% | t1/2 (Homo sapiens [9]): 19.8 h | Tmax [10]: 5 h | CL/F [11]: 500 mL/min | CL/F [12]: 860 mL/min | Cmax [13]: 934 ng/mL | CL/F [14]: 817 mL/min | CL/F [15]: 838 mL/min | Activity (Homo sapiens [16]): 12.5% | Activity (Homo sapiens [17]): 25% | half-life [18]: 22 h | CL/F [19]: 1320 mL/min | CL/F [20]: 513 mL/min | half-life [21]: 20.9 h | half-life [22]: 26 h | half-life [23]: 18.9 h | CL/F [24]: 1290 mL/min | half-life [25]: 17 h | AUC(0-t) at 48 h [26]: 9880 ng·h/mL | Tmax [27]: 3 h | AUC(0-t) at 48 h [28]: 24500 ng·h/mL | Activity (Homo sapiens [29]): 12.5% | Cmax [30]: 2930 ng/mL | Cmax [31]: 1810 ng/mL | Tmax [32]: 3 h | Activity (Homo sapiens [33]): 12.5% | AUC(0-t) at 48 h [34]: 21100 ng·h/mL | Activity (Homo sapiens [35]): 12.5% | AUC(0-inf) [36]: 24900 ng·h/mL | Cmax [37]: 3120 ng/mL | half-life [38]: 40 h | AUC(0-t) at 72 h [39]: 34100 ng·h/mL | Activity (Homo sapiens [40]): 12.5% | AUC(0-inf) [41]: 25700 ng·h/mL
